Test results from ChEMBL document CHEMBL4330056, “Synthesis and Cytotoxic and Antiviral Profiling of Pyrrolo- and Furo-Fused 7-Deazapurine Ribonucleosides” (J Med Chem, 2018).
The source made the active and inactive calls. The rule behind the calls is not given here.

Assays:
[1] = test system: Hepatitis C virus; experiment: Antiviral activity against Hepatitis C virus genotype 2a infected in human Huh-luc replicon cells after 3 days by luciferase assay; type: functional, organism-based, Hepacivirus hominis; details: subtype 2a, 72 h
[2] = test system: CCRF-CEM; experiment: Inhibition of mitosis in human CCRF-CEM cells assessed Ser10 H3 phosphorylation positive cells at IC50 concentration after 24 hrs by flow cytometry relative to total cell population (reference value: 1.36%); type: functional; set-up: scale not given: the % may be the effect or the level left
[3] = test system: CCRF-CEM; experiment: Inhibition of RNA synthesis in human CCRF-CEM cells assessed as RNA synthesis level at IC50 concentration after 24 hrs by BrU incorporation assay (reference value: 49.89%); type: functional; set-up: scale not given: the % may be the effect or the level left
[4] = Cytotoxicity against human Hep2 cells assessed as reduction in cell viability after 3 days by CellTiter-Glo assay; type: cell-based; details: HEp-2 cells
[5] = test system: CCRF-CEM; experiment: Inhibition of DNA synthesis in human CCRF-CEM cells assessed as DNA synthesis level at 5 times IC50 concentration after 24 hrs by BrdU incorporation assay (reference value: 43.39%); type: functional; set-up: scale not given: the % may be the effect or the level left
[6] = test system: CCRF-CEM; experiment: Induction of cell cycle arrest in human CCRF-CEM cells assessed as accumulation at S phase at 5 times IC50 concentration after 24 hrs by propidium iodide-staining based flow cytometry (reference value: 41.08%); type: functional
[7] = target: T1, Adenosine kinase (Homo sapiens, UniProt P55263); experiment: Inhibition of recombinant human ADK using [3H]-adenosine as substrate after 20 mins by TLC scanner-based analysis relative to control
Outline: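 ADK inhibition: 50 μM adenosine substrate with 10 μM test compound and 97 ng enzyme, 20 min at 37 °C.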

[8] = test system: HL-60; experiment: Antiproliferative activity against human HL60 cells after 72 hrs by XTT assay; type: functional, cell-based; details: HL-60, 72 h
[9] = test system: K562; experiment: Antiproliferative activity against human K562 cells after 3 days by MTS assay; type: functional, cell-based; details: K562, 72 h
[10] = test system: CCRF-CEM; experiment: Induction of cell cycle arrest in human CCRF-CEM cells assessed as accumulation at G0/G1 phase at 5 times IC50 concentration after 24 hrs by propidium iodide-staining based flow cytometry (reference value: 39.70%); type: functional
[11] = test system: Hepatitis C virus; experiment: Antiviral activity against Hepatitis C virus genotype 1b infected in human Huh-luc replicon cells after 3 days by luciferase assay; type: functional, organism-based, Hepacivirus hominis; details: subtype 1b, 72 h
[12] = test system: CCRF-CEM; experiment: Inhibition of RNA synthesis in human CCRF-CEM cells assessed as RNA synthesis level at 5 times IC50 concentration after 24 hrs by BrU incorporation assay (reference value: 49.89%); type: functional; set-up: scale not given: the % may be the effect or the level left
[13] = test system: Influenza A virus; experiment: Antiviral activity against Influenza A virus (A/Mexico/4108/2009(H1N1)) infected in MDCK cells assessed as inhibited virus-induced cytopathic effect incubated for 2 days by XTT assay; type: functional, organism-based
[14] = test system: CCRF-CEM; experiment: Induction of cell cycle arrest in human CCRF-CEM cells assessed as accumulation at subG1 phase at IC50 concentration after 24 hrs by propidium iodide-staining based flow cytometry (reference value: 3.45%); type: functional
[15] = test system: HCT-116; experiment: Antiproliferative activity against p53 gene knocked out human HCT116 cells after 3 days by MTS assay; type: functional, cell-based; details: HCT-116, 72 h
[16] = test system: MRC5; experiment: Antiproliferative activity against human MRC5 cells after 3 days by MTS assay; details: MRC5, 72 h
[17] = test system: Coxsackievirus B3; experiment: Antiviral activity against Human coxsackie B3 Nancy infected in human HeLa cells assessed as inhibited virus-induced cytopathic effect incubated for 2 days by XTT assay; type: functional, organism-based
[18] = test system: Human alphaherpesvirus 1; experiment: Antiviral activity against human herpesvirus 1 HF infected in African green monkey Vero cells assessed as inhibited virus-induced cytopathic effect incubated for 3 days by XTT assay; type: functional, organism-based
[19] = test system: CCRF-CEM; experiment: Induction of cell cycle arrest in human CCRF-CEM cells assessed as accumulation at S phase at IC50 concentration after 24 hrs by propidium iodide-staining based flow cytometry (reference value: 41.08%); type: functional
[20] = test system: A549; experiment: Antiproliferative activity against human A549 cells after 3 days by MTS assay; type: functional, cell-based; details: A549, 72 h
[21] = test system: U2OS; experiment: Antiproliferative activity against human U2OS cells after 3 days by MTS assay; type: functional, cell-based; details: 72 h
[22] = test system: dengue virus type 2; experiment: Antiviral activity against Dengue virus 2 Thailand/16681/84 infected in African green monkey Vero cells assessed as inhibition of virus replication incubated for 3 days by fluorescence microscopy; type: functional, organism-based
[23] = test system: CCRF-CEM; experiment: Inhibition of DNA synthesis in human CCRF-CEM cells assessed as DNA synthesis level at IC50 concentration after 24 hrs by BrdU incorporation assay (reference value: 43.39%); type: functional; set-up: scale not given: the % may be the effect or the level left
[24] = test system: HepG2; experiment: Antiproliferative activity against human HepG2 cells after 72 hrs by XTT assay; type: functional, cell-based; details: HepG2, 72 h
[25] = target: T1, Adenosine kinase; experiment: Substrate activity at recombinant human ADK assessed as compound phosphorylation at 50 uM after 20 mins in presence of [3H]-adenosine by UPLC; type: ADME
[26] = test system: CCRF-CEM; experiment: Induction of cell cycle arrest in human CCRF-CEM cells assessed as accumulation at subG1 phase at 5 times IC50 concentration after 24 hrs by propidium iodide-staining based flow cytometry (reference value: 3.45%); type: functional
[27] = Antiproliferative activity against human K562-TAX cells after 3 days by MTS assay; type: functional, cell-based; details: 72 h
[28] = test system: CCRF-CEM; experiment: Induction of cell cycle arrest in human CCRF-CEM cells assessed as accumulation at G0/G1 phase at IC50 concentration after 24 hrs by propidium iodide-staining based flow cytometry (reference value: 39.70%); type: functional
[29] = test system: HeLa S3; experiment: Antiproliferative activity against human HeLaS3 cells after 72 hrs by XTT assay; type: functional, cell-based; details: HeLa S3, 72 h
[30] = test system: CCRF-CEM; experiment: Antiproliferative activity against human CCRF-CEM cells after 3 days by MTS assay; type: functional, cell-based; details: 72 h
[31] = test system: CCRF-CEM; experiment: Inhibition of mitosis in human CCRF-CEM cells assessed Ser10 H3 phosphorylation positive cells at 5 times IC50 concentration after 24 hrs by flow cytometry relative to total cell population (reference value: 1.36%); type: functional; set-up: scale not given: the % may be the effect or the level left
[32] = test system: HCT-116; experiment: Antiproliferative activity against human HCT116 cells after 3 days by MTS assay; type: functional, cell-based; details: HCT-116, 72 h
[33] = Antiproliferative activity against human CEM-DNR-bulk cells after 3 days by MTS assay; details: 72 h
[34] = test system: Human orthopneumovirus; experiment: Antiviral activity against Human respiratory syncytial virus A2 infected in Hep2 cells assessed as reduction in virus-induced cytopathic effect incubated for 4 days by CellTiter-Glo viability reagent based assay; type: functional, organism-based
[35] = test system: CCRF-CEM; experiment: Induction of cell cycle arrest in human CCRF-CEM cells assessed as accumulation at G2/M phase at 5 times IC50 concentration after 24 hrs by propidium iodide-staining based flow cytometry (reference value: 19.22%); type: functional
[36] = test system: CCRF-CEM; experiment: Induction of cell cycle arrest in human CCRF-CEM cells assessed as accumulation at G2/M phase at IC50 concentration after 24 hrs by propidium iodide-staining based flow cytometry (reference value: 19.22%); type: functional
[37] = test system: BJ; experiment: Antiproliferative activity against human BJ cells after 3 days by MTS assay; details: 72 h

T1 sequence (P55263 whole entry): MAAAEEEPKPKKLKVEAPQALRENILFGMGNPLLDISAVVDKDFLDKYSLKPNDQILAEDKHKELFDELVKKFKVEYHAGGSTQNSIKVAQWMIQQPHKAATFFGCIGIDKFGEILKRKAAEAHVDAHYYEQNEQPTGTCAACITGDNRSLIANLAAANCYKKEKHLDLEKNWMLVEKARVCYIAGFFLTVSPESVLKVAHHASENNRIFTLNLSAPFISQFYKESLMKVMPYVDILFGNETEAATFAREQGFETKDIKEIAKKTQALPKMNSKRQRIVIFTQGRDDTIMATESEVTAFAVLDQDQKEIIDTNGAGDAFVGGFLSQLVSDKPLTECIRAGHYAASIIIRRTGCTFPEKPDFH

SMILES	Activity [2] [%]	Activity [3] [%]	Activity [5] [%]	Activity [6] [%]	Activity [10] [%]	Activity [12] [%]	Activity [14] [%]	IC50 [15] [nM]	IC50 [16] [nM]	Activity [19] [%]	IC50 [20] [nM]	IC50 [21] [nM]	Activity [23] [%]	Activity [26] [%]	IC50 [27] [nM]	Activity [28] [%]	IC50 [29] [nM]	Activity [31] [%]	IC50 [32] [nM]	IC50 [33] [nM]	further results
COc1ncnc2c1c1occc1n2[C@@H]1O[C@H](CO)[C@@H](O)[C@H]1O	0.56	25.36	52.74	65.39	20.54	4.3	4.23	300	13400	41.82	1930	430	42.65	6.82	300	41.52	2310	0.58	280	3120	EC50 [1]: 290 nM; CC50 at 72 h [4]: > 44400 nM; IC50 [7]: > 10000 nM; IC50 [8]: 700 nM; IC50 [9]: 320 nM; EC50 [11]: 380 nM; Activity [13]: inactive; Activity [17]: inactive; Activity [18]: inactive; Activity [22]: inactive; IC50 [24]: 2410 nM; Activity [25]: 35%; IC50 [30]: 180 nM; Activity [34]: inactive; Activity [35]: 14.07%; Activity [36]: 16.65%; IC50 [37]: 1090 nM
Nc1ncnc2c1c(-c1cccs1)cn2[C@@H]1O[C@H](CO)[C@@H](O)[C@H]1O	2.09	0.91	10.76	38.71	32.31	57.09	29.83	20	> 50000	62.28	13100	510	3.59	58.53	40	20.49	20	0.94	20	60	Activity [35]: 28.98%; Activity [36]: 17.23%; IC50 [37]: > 50000 nM
